# Assay results taken from ChEMBL document CHEMBL1649400, “Synthesis and antitumor activity of ureas containing pyrimidinyl group” (Eur J Med Chem, 2011).
# What was measured:
# Format in all cases: functional, cell-based
# [1] = test system: KB; assay: Cytotoxicity against human KB cells after 3 days by MTT assay; details: 72 h
# Outline: (§1)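 Cells grown in RPMI 1640 with 10% fetal calf serum were plated from suspension and held 12 h at 37 °C, 5% CO2. Test sample was then added and cells were cultured 3 days at 37 °C. MTT was added for 4 h at 37 °C, supernatant removed, formazan dissolved in DMSO, absorbance read at 570 nm. IC50 = concentration giving 50% growth inhibition versus untreated control.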
# [2] = Cytotoxicity against human CNE2 cells after 3 days by MTT assay; details: CNE-2, 72 h; outline: as §1
# [3] = test system: MCF7; assay: Cytotoxicity against human MCF7 cells after 3 days by MTT assay; details: MCF7, 72 h; outline: as §1
# [4] = test system: MGC-803; assay: Cytotoxicity against human MGC803 cells after 3 days by MTT assay; details: MGC-803, 72 h; outline: as §1
SMILES,IC50 [1],IC50 [2],IC50 [3],IC50 [4]
Cc1cc(C)nc(Oc2ccc(NC(=O)Nc3ccccc3)cc2)n1,> 50 µM,–,–,–
Cc1cccc(NC(=O)Nc2ccc(Oc3nc(C)cc(C)n3)cc2)c1,> 50 µM,–,–,–
Cc1cc(C)nc(Oc2ccc(NC(=O)Nc3ccc(OC(F)(F)F)cc3)cc2)n1,28.9 µM,30.8 µM,> 50 µM,> 50 µM
Cc1cc(C)nc(Oc2ccc(NC(=O)Nc3ccc(F)cc3)cc2)n1,48.4 µM,46.9 µM,> 50 µM,> 50 µM
Cc1cc(C)nc(Oc2ccc(NC(=O)Nc3ccc(Cl)cc3)cc2)n1,25.4 µM,20.4 µM,> 50 µM,> 50 µM
Cc1cc(C)nc(Oc2ccc(NC(=O)Nc3ccc(Cl)cc3Cl)cc2)n1,31.8 µM,38.9 µM,47.8 µM,35.4 µM
Cc1cc(C)nc(Sc2ccc(NC(=O)Nc3ccccc3)cc2)n1,25.7 µM,22 µM,> 50 µM,40.1 µM
Cc1cccc(NC(=O)Nc2ccc(Sc3nc(C)cc(C)n3)cc2)c1,47.8 µM,> 50 µM,37 µM,25.3 µM
Cc1cc(C)nc(Sc2ccc(NC(=O)Nc3ccc(OC(F)(F)F)cc3)cc2)n1,20 µM,22.8 µM,41.7 µM,13.8 µM
Cc1cc(C)nc(Sc2ccc(NC(=O)Nc3ccc(F)cc3)cc2)n1,32.1 µM,34.1 µM,> 50 µM,> 50 µM
Cc1cc(C)nc(Sc2ccc(NC(=O)Nc3ccc(Cl)cc3)cc2)n1,10.2 µM,13.5 µM,35.3 µM,26.1 µM
Cc1cc(C)nc(Sc2ccc(NC(=O)Nc3ccc(Cl)cc3Cl)cc2)n1,15.5 µM,23.2 µM,> 50 µM,> 50 µM
COc1ccc(NC(=O)Nc2ccc(Cl)cc2)cc1,> 50 µM,> 50 µM,> 50 µM,–
COc1ccc(NC(=O)Nc2ccc(Cl)cc2Cl)cc1,> 50 µM,> 50 µM,> 50 µM,> 50 µM
O=c1[nH]cc(F)c(=O)[nH]1 [FLUOROURACIL],11.9 µM,13.1 µM,15.2 µM,12.6 µM
